In ChEMBL document CHEMBL1136005 (J Med Chem, 2002):
pIC50: −log10 of the molar value.

Columns and labels:
[1] = target: Platelet-derived growth factor receptor (Homo sapiens, UniProt P09619+P16234); experiment: Concentration required for 50% inhibition against autophosphorylation of Platelet-derived growth factor receptor beta in intact cells using a two site ELISA; format: cell-based
[2] = target: cAMP-dependent protein kinase (PKA) (Homo sapiens, UniProt P22694+P17612+P22612); experiment: Inhibition of Protein kinase A (PKA); format: protein assay
Outline: (§1)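 Substrate phosphorylation measured in an in vitro assay with purified enzyme; IC50 values in µmol/L.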

[3] = target: Protein kinase C (PKC); experiment: Inhibition of Protein kinase C; format: protein assay; outline: as §1
[4] = target: Mast/stem cell growth factor receptor Kit (Homo sapiens, UniProt P10721); experiment: Inhibition of Mast/stem cell growth factor receptor (c-kit) autophosphorylation
Chain of Mast/stem cell growth factor receptor Kit (P10721 whole entry): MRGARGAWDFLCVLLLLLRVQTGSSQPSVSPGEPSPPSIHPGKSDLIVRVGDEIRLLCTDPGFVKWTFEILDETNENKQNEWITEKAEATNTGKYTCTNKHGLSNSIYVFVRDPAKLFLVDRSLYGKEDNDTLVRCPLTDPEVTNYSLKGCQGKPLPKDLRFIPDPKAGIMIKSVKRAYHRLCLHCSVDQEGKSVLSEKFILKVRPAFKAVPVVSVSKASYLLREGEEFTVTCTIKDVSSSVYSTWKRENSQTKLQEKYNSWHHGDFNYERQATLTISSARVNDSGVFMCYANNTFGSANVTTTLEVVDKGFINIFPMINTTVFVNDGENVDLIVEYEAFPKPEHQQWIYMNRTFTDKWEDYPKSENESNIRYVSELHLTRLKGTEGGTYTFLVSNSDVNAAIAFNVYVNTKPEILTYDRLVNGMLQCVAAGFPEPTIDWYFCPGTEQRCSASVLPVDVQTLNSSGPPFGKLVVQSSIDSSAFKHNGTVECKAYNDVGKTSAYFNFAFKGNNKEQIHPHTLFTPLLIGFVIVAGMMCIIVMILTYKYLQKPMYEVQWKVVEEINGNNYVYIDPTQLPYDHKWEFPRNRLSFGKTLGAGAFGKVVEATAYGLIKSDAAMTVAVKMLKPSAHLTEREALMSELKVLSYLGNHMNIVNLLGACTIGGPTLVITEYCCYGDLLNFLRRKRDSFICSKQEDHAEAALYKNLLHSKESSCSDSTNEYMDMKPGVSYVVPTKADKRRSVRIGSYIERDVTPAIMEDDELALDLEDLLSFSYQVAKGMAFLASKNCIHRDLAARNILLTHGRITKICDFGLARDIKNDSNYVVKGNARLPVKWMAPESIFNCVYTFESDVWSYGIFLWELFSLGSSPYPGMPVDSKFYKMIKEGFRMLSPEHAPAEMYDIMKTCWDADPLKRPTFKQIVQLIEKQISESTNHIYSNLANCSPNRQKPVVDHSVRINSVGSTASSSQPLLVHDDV

[5] = target: Fibroblast growth factor receptor (Homo sapiens, UniProt P22607+P11362+P22455+P21802); experiment: Inhibition of Fibroblast growth factor receptor autophosphorylation; format: protein assay
[6] = target: T1, Receptor-type tyrosine-protein kinase FLT3 (Homo sapiens, UniProt P36888); experiment: Inhibition of Flt3 autophosphorylation
T1 sequence (P36888 whole entry): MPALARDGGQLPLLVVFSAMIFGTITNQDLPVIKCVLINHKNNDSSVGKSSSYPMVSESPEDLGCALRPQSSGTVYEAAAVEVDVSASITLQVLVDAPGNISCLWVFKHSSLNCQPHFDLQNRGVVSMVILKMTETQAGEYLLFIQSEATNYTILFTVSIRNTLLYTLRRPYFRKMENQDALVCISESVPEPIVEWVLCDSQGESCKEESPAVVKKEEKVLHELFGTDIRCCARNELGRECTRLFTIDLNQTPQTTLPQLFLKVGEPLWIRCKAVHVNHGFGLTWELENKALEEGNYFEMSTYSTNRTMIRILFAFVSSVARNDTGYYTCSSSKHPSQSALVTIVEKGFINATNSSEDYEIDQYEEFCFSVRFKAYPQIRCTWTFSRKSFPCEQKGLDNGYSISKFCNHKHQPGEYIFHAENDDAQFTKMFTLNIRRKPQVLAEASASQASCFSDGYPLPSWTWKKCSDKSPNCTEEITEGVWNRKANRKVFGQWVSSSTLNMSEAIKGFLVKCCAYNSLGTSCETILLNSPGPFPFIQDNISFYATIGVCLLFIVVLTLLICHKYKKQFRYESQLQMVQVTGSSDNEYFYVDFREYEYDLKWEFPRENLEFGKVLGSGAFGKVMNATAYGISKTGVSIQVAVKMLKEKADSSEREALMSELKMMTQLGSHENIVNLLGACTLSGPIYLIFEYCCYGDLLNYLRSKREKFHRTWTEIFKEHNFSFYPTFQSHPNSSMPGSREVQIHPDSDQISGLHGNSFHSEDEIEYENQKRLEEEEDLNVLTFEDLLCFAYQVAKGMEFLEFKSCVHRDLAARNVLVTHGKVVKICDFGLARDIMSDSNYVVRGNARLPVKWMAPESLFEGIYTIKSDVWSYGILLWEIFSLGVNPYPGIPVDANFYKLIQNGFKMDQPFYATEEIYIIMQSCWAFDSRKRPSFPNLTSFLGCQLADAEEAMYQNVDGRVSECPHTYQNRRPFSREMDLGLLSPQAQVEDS

[7] = Plasma concentration was determined after 8 hr at a dose 30 mg/kg administered orally to rat-5; format: ADME, organism-based; set-up: dose 30 mg/kg, route oral; details: po
Outline: (§2)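 Sprague-Dawley rats, n=2 per compound, dosed orally at 30 mg/kg. Plasma drug concentration measured 1 and 8 h after dosing.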

[8] = Plasma concentration was determined after 1 hr at a dose 30 mg/kg administered orally to rat-5; format: ADME, organism-based; set-up: dose 30 mg/kg, route oral; details: po; outline: as §2
[9] = Plasma concentration was determined after 8 hr at a dose 30 mg/kg administered orally to rat-6; format: ADME, organism-based; set-up: dose 30 mg/kg, route oral; details: po; outline: as §2
[10] = Plasma concentration was determined after 1 hr at a dose 30 mg/kg administered orally to rat-6; format: ADME, organism-based; set-up: dose 30 mg/kg, route oral; details: po; outline: as §2
[11] = Lipophilicity was reported; format: physicochemical; details: octanol/water
[12] = Plasma concentration was determined after 1 hr at a dose 30 mg/kg administered orally to rat-14; format: ADME, organism-based; set-up: dose 30 mg/kg, route oral; details: po; outline: as §2
[13] = pharmacokinetic parameter was evaluated after oral administration of 30 mg/kg to rat; format: ADME, organism-based; set-up: dose 30 mg/kg, route oral; details: in vivo
Outline: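 Sprague-Dawley rats, n=3, dosed orally at 30 mg/kg. Plasma drug concentrations were followed to derive Tmax (h), Cmax (µg/mL), T1/2 (h) and AUC0-∞ (µg h/mL).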

[14] = Solubility in aqueous phosphate buffer (pH 7.4) at 20c was determined; format: physicochemical
[15] = Plasma concentration was determined after 1 hr at a dose 30 mg/kg administered orally to rat-13; format: ADME, organism-based; set-up: dose 30 mg/kg, route oral; details: po; outline: as §2
[16] = Plasma concentration was determined after 8 hr at a dose 30 mg/kg administered orally to rat-14; format: ADME, organism-based; set-up: dose 30 mg/kg, route oral; details: po; outline: as §2
[17] = Plasma concentration was determined after 8 hr at a dose 30 mg/kg administered orally to rat-13; format: ADME, organism-based; set-up: dose 30 mg/kg, route oral; details: po; outline: as §2

| pIC50 [1] | SMILES | other results |
| --- | --- | --- |
| 5.62 | COc1ccc(CNC(=S)N2CCN(c3ncnc4cc(OC)c(OC)cc34)CC2)cc1OC |  |
| 5.23 | COc1cc2ncnc(N3CCN(C(=O)NCCc4ccc(Cl)cc4)CC3)c2cc1OC |  |
| < 4.52 | COc1cc2ncnc(N3CCN(C(=O)Oc4ccc([N+](=O)[O-])cc4)CC3)c2cc1OC |  |
| < 5.00 | COc1cc2ncnc(N3CCN(C(=O)Nc4ccccn4)CC3)c2cc1OC |  |
| 5.86 | COc1cc2ncnc(N3CCN(C(=NC#N)NCc4ccc(C(C)C)cc4)CC3)c2cc1OC |  |
| 6.27 | COc1cc2ncnc(N3CCN(C(=S)N[C@@H](C)c4ccccc4)CC3)c2cc1OC |  |
| < 4.52 | COc1cc2ncnc(N3CCN(C(=S)N[C@H](C)c4ccccc4)CC3)c2cc1OC |  |
|  | COc1cc2ncnc(N3CCN(C(=O)Nc4ccsc4)CC3)c2cc1OC.Cl | IC50 [2]: > 30 uM l-1; IC50 [3]: > 30 uM l-1; pIC50 [4]: 6.10; IC50 [5]: > 30 uM l-1; pIC50 [6]: 5.15 |
| 5.08 | COc1cc2ncnc(N3CCN(C(=O)Nc4cncc(Cl)c4)CC3)c2cc1OC |  |
| 6.39 | COc1cc2ncnc(N3CCN(C(=O)Nc4cccs4)CC3)c2cc1OC |  |
| < 4.52 | COc1cc2ncnc(N3CCN(C(=S)NCC4(c5ccc(Cl)cc5)CC4)CC3)c2cc1OC |  |
| 7.52 | COc1cc2ncnc(N3CCN(C(=S)NCc4ccc(Br)cc4)CC3)c2cc1OC |  |
| 6.64 | COc1cc2ncnc(N3CCN(C(=S)NCc4cccc(Cl)c4)CC3)c2cc1OC |  |
| < 4.52 | COc1cc2ncnc(N3CCN(C(=S)N(C)Cc4ccccc4)CC3)c2cc1OC |  |
| 6.01 | COc1cc2ncnc(N3CCN(C(=S)NCc4ccccc4Cl)CC3)c2cc1OC |  |
| < 4.52 | COc1cc2ncnc(N3CCN(C(=O)Nc4cccnc4)CC3)c2cc1OC |  |
| 7.15 | COc1cc2ncnc(N3CCN(C(=S)NCc4ccc(Cl)cc4)CC3)c2cc1OC | concentration at 8 h [7]: 1300 ng/mL; concentration at 1 h [8]: 2400 ng/mL; concentration at 8 h [9]: < 100 ng/mL; concentration at 1 h [10]: < 100 ng/mL |
| 5.02 | COc1cc2ncnc(N3CCN(C(=O)NCc4ccc(F)cc4)CC3)c2cc1OC |  |
| 6.26 | COc1cc2ncnc(N3CCN(C(=O)NCc4ccc(C(C)C)cc4)CC3)c2cc1OC |  |
| 7.10 | COc1cc2ncnc(N3CCN(C(=O)Nc4ccc(Oc5ccccc5)cc4)C(C)C3)c2cc1OC (configuration not stated) |  |
|  | COc1cc2ncnc(N3CCN(C(=O)Nc4ccc([N+](=O)[O-])cc4)CC3)c2cc1OC | logD [11]: 3.22 |
| 6.55 | COc1cc2ncnc(N3CCN(/C(S)=N\Cc4cccnc4)CC3)c2cc1OC.Cl.Cl | concentration at 1 h [12]: 2600 ng/mL; AUC [13]: 9840 ng·h/mL; Cmax [13]: 6980 ng/mL; Tmax [13]: 0.67 h; half-life [13]: 2.11 h; solubility [14]: 2.2 µg/mL; logD [11]: 2.49; concentration at 1 h [15]: 2600 ng/mL; concentration at 8 h [16]: < 100 ng/mL; concentration at 8 h [17]: < 100 ng/mL |
| 4.63 | COc1cc2ncnc(N3CCN(C(=NC#N)NCc4cccc(Cl)c4)CC3)c2cc1OC |  |
| 6.01 | COc1cc2ncnc(N3CCN(C(=S)Nc4ccncc4)CC3)c2cc1OC |  |
| 6.26 | COc1cc2ncnc(N3CCN(C(=S)Nc4cncc(Cl)c4)CC3)c2cc1OC |  |
| 5.53 | COc1cc2ncnc(N3CCN(C(=O)NCc4ccc(C)cc4)CC3)c2cc1OC |  |
| 6.96 | COc1cc2ncnc(N3CCN(C(=O)NCc4ccc(C(C)(C)C)cc4)CC3)c2cc1OC |  |
| 6.02 | COc1cc2ncnc(N3CCN(C(=NC#N)NCc4ccc(Cl)cc4)CC3)c2cc1OC |  |
| 6.70 | COc1cc2ncnc(N3CCN(C(=S)NCc4ccc(C(C)C)cc4)CC3)c2cc1OC |  |
